Here are results for 6 compounds from ChEMBL document CHEMBL1140336, “Synthesis, structure-activity relationships, and biological evaluation of fatty alcohol phosphates as lysophosphatidic acid receptor ligands, activators of PPARgamma, and inhibitors of autotaxin” (J Med Chem, 2005).

Structures are written as SMILES.

The target in assay [1] is T1, Lysophosphatidic acid receptor 1 (Homo sapiens, UniProt Q92633). As to the kind of experiment: Maximal efficacy in induction of [Ca2+] transients in RH7777 rat hepatoma cells expressing LPA1 receptor. It counts as functional, cell-based. In a few lines: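 Agonist mode in RH7777 cells stably expressing the named LPA receptor, serum-starved 6-8 h, Fura-2 AM loaded. Increasing compound concentrations were added alone and the Ca2+ transient was read as the 340/380 ratio peak minus baseline. Emax = compound maximal response as a percentage of the LPA 18:1 maximal response.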

A short description of assay [2]: Percent maximal efficacy in PC-3 cells. It counts as functional, Homo sapiens. In a few lines:
(§1)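 PC-3 human prostate cancer cells, which express LPA1-3 endogenously, 50000 cells/well. Serum-starved 12 h in modified Krebs, loaded with Fura-2 AM, read in a FlexStation. Ca2+ transient = 340/380 ratio peak minus baseline. Agonism (Emax as % of maximal LPA 18:1 response) and inhibition of LPA-induced transients were measured.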

Assay [3] has as its target T2, Lysophosphatidic acid receptor 3 (Homo sapiens, UniProt Q9UBY5).
T2 sequence (Q9UBY5 whole entry): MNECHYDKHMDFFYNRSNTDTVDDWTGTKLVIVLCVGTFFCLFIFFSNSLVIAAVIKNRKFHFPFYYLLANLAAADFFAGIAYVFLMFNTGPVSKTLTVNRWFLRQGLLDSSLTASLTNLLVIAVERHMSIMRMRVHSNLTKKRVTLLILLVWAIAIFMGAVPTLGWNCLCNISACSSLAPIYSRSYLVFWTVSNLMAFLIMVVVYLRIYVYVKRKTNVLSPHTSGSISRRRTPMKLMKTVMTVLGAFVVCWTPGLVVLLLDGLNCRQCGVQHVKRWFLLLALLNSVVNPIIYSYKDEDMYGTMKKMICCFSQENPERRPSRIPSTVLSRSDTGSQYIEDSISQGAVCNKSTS
Nature of the assay: (§2) Inhibition of LPA-induced calcium transients in RH7777 rat hepatoma cells expressing LPA3 receptor. The assay is classed as functional, cell-based.

Assay [4] deals with T1, Lysophosphatidic acid receptor 1. As to the kind of experiment: (§3) Inhibition of LPA-induced calcium transients in RH7777 rat hepatoma cells expressing LPA1 receptor. It counts as functional, cell-based.
For assay [5], the target named is T3, Lysophosphatidic acid receptor 2 (Homo sapiens, UniProt Q9HBW0). As to the kind of experiment: Inhibition of LPA-induced calcium transients in RH7777 rat hepatoma cells expressing LPA2 receptor; No effect. It counts as functional, cell-based. The method in brief: (§4)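 Fura-2 Ca2+ assay. RH7777 cells stably expressing LPA1, LPA2 or LPA3, or PC-3 cells (endogenous LPA1-3), seeded at 50000 cells/well on poly-D-lysine and grown overnight. Serum-starved in modified Krebs, pH 7.4, for 6-8 h (PC-3: 12 h), then Fura-2 AM loaded for 35 min. Compound added at 15 s; wells read 80-120 s. Transient taken as peak minus baseline 340/380 ratio. Antagonism: LPA 18:1 coapplied; highest concentration 30 μM.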

Assay [6] addresses T2, Lysophosphatidic acid receptor 3. As to the kind of experiment: Inhibition of LPA-induced calcium transients in RH7777 rat hepatoma cells expressing LPA3 receptor; No effect. The assay is classed as functional, cell-based. In a few lines:
as §4

The target in assay [7] is T1, Lysophosphatidic acid receptor 1. Nature of the assay: (§5) Inhibition of LPA-induced calcium transients in RH7777 rat hepatoma cells expressing LPA1 receptor; No effect. The assay is classed as functional, cell-based. The method in brief: as §4
Assay [8] is filed under the species Homo sapiens. Nature of the assay: Inhibitory concentration of compound (after 5 min of incubation) against LPA human platelets.
The target in assay [9] is T2, Lysophosphatidic acid receptor 3. Nature of the assay: Binding affinity for Lysophosphatidic acid receptor 3 expressed in RH7777 rat hepatoma cells. It counts as cell-based. The method in brief: as §4
Assay [10] addresses T1, Lysophosphatidic acid receptor 1. Described as §3. It counts as functional, cell-based. In a few lines:
as §4
This is another data set of the same source.

The target of assay [11] is T2, Lysophosphatidic acid receptor 3. The assay is described as §2. It counts as functional, cell-based. In a few lines:
as §4
The source holds these as a separate data set.

The species entered for assay [12] is Homo sapiens. As to the kind of experiment: (§6) Concentration of compound (after 5 min of addition) that induce LPA expressed in human platelets. The assay is classed as functional. The method in brief: (§7)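 Washed human platelets, aspirin-treated and isolated with apyrase, at 4 × 10^5/μL in HEPES buffer pH 7.4, stirred at 37 °C. Lipids given as BSA complexes (4:1). Shape change read as the fall in light transmission in an aggregometer. […] Mean ± SD across different donors.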

The species entered for assay [13] is Homo sapiens. Nature of the assay: Maximal shape change of human platelets induced by the compound. It counts as functional. In a few lines: as §7
For assay [14], the target named is T1, Lysophosphatidic acid receptor 1. As to the kind of experiment: Binding affinity for Lysophosphatidic acid receptor 1 expressed in RH7777 rat hepatoma cells. The assay is classed as cell-based. In a few lines: as §4
Assay [15] deals with T3, Lysophosphatidic acid receptor 2. As to the kind of experiment: Inhibition of LPA-induced calcium transients in RH7777 rat hepatoma cells expressing LPA2 receptor;No effect. The assay is classed as functional, cell-based. In a few lines: as §4
In assay [16] the target is T1, Lysophosphatidic acid receptor 1. Nature of the assay: Inhibition of LPA-induced calcium transients in RH7777 rat hepatoma cells expressing LPA1 receptor; Not effect. The assay is classed as functional, cell-based. The method in brief: as §4
For assay [17] the target is unchanged. Described as §5. It counts as functional, cell-based. The source holds these as a separate data set.
For another assay, the system named is PC-3. Nature of the assay: Inhibitory concentration against LPA expressed in PC-3 cells; Weak antagonist. The assay is classed as functional, cell-based, Homo sapiens. The method in brief:
as §4

Assay [18] deals with T3, Lysophosphatidic acid receptor 2. Nature of the assay: Inhibition of LPA-induced calcium transients in RH7777 rat hepatoma cells expressing LPA2 receptor. The assay is classed as functional, cell-based.
A short description of assay [19]: Inhibition of LPA-induced calcium transients in PC-3 cells; No effect. The assay is classed as functional, cell-based, Homo sapiens. In a few lines:
as §4

Assay [20] is described as follows: Inhibition of LPA expressed in PC-3 cells; No effect. The assay is classed as functional, cell-based, Homo sapiens. In a few lines:
as §4

The species entered for assay [21] is Homo sapiens. The description is as §6. It counts as functional. The source holds these as a separate data set.
Assay [22] is described as follows: Binding affinity for Lysophosphatidic acid receptor in PC-3 cells. It counts as cell-based, Homo sapiens. The method in brief:
as §4

Assay [23] is described as follows: Inhibition of LPA-induced calcium transients in PC-3 cells. The assay is classed as functional, cell-based, Homo sapiens. The note with it: Homo sapiens, PC-3; read-out: IC50. The method in brief: as §1

T1 sequence (Q92633 whole entry): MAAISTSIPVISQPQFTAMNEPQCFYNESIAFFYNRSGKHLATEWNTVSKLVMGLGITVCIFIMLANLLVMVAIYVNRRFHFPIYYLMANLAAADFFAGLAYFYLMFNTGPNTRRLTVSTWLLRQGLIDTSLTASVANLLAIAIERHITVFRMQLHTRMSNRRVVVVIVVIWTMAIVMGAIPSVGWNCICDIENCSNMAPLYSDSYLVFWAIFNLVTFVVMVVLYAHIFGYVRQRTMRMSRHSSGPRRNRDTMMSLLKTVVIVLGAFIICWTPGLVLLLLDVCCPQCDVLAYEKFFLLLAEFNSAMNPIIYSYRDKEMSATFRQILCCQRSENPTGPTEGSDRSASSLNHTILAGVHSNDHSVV
T3 sequence (Q9HBW0 whole entry): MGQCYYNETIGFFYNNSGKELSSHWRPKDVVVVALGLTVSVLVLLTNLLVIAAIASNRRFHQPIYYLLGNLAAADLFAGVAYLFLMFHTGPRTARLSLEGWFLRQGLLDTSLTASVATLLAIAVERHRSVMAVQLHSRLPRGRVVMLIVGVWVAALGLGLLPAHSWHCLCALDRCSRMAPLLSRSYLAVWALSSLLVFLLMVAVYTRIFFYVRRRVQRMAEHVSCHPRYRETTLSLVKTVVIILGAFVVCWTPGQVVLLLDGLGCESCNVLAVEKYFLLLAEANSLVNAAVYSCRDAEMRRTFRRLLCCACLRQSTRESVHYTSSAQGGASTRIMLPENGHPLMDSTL

The Emax is the maximal effect, on the per cent scale that the assay sets. What is called EC50 is the concentration needed to bring the measured effect to its halfway point. Broadly, the IC50 is the concentration that inhibits the measured activity by half. As to `CCCCCCCCCCCCCCCC(=O)N[C@@H](COP(=O)(O)O)C(=O)O`, the Emax in assay [1] was found to be 100%; in assay [2], 42%. In addition, the EC50 in assay [3] was 1600 nM; in assay [4], 1850 nM; in assay [5], “Not Active”. For the same compound, the IC50 entry in [5] and in assay [6] was “Not Active” each time.
For orientation: Ki means the dissociation constant of the complex between target and ligand, obtained from inhibition or displacement. The low end stands for a stronger hold on the target, the high end for a looser hold on the target. As for `CCCCCCCCCCCCCCOP(=O)(O)O` [PHOSPHORIC ACID MONOTETRADECYL ESTER], the EC50 entry is “Not Active” in assay [7], “Not Active” in [5], 430 nM in the assay filed under Homo sapiens [12] and “Not Active” in assay [6]. The IC50 in the assay filed under Homo sapiens [8] was 420 nM; in assay [10] it was 2300 nM; in [11], 422 nM; in assay [15], “Not Active”. In addition, the Ki in assay [9] worked out at 211 nM; in assay [14], 1080 nM. The compound further had an Emax in the assay filed under Homo sapiens [13] of 87%.
In the case of `CCCCCCCC(=O)OC[C@H](COP(=O)(O)OP(=O)(O)O)OC(=O)CCCCCCC`, the EC50 entry in [16], in assay [5] and in assay [6] was “Not Active” in each case. Moreover, the Ki in assay [9] is 202 nM; in assay [14], 4300 nM. Also, the IC50 in assay [10] was 5500 nM; in [5], “Not Active”; in [11], 454 nM.
`CCCCCCCCCCCCCCCC(=O)N[C@@H](Cc1ccc(OP(=O)(O)O)cc1)C(=O)O` had an Emax in [2] of 25%. Moreover, the EC50 result in [7] was “Not Active”; in assay [18] it was roughly 11000 nM; in [6] it was “Not Active”. Also, the IC50 entry was “Not Active” in [17], “Not Active” in assay [5], 5570 nM in [11] and “Partial antagonist” in the assay on PC-3. The compound also showed a Ki in assay [9] of 2320 nM.
As to `CCCCCCCCCCCCCCCCCCP(=O)(O)O`, the EC50 entry in assay [19], in assay [7], in assay [5] and in assay [6] was “Not Active” each time. The IC50 entry in assay [17], in assay [20], in assay [5] and in assay [6] was “Not Active” throughout.
As for `CC/C=C/CCCCCCCCOP(O)(O)=S`, the Emax in assay [2] was 27%; in the assay listed under Homo sapiens [13], 73%. Further, the 50% effective concentration (EC50) entry is “Not Active” in [7], 1000 nM in the assay listed under Homo sapiens [21], 677 nM in [18] and “Not Active” in [6]. Further, the IC50 result is “Not Active” in [17]; 700 nM in the assay filed under Homo sapiens [8]; “Not Active” in assay [5]; 27 nM in [11]; 2970 nM in assay [23]. The Ki is 14 nM in assay [9] and 1460 nM in assay [22].
